In general, pIC50 refers to −log10 of the IC50, conventionally taken in molar units.

pIC50: −log10 of the molar value. Bounds are passed on as bounds.

Here are results for six compounds from ChEMBL document CHEMBL1138063, “Imidazole-dioxolane compounds as isozyme-selective heme oxygenase inhibitors” (J Med Chem, 2006).

In experiment [1] the target is T1, Heme oxygenase 2 (Rattus norvegicus, UniProt P23711).
T1 sequence (P23711 whole entry): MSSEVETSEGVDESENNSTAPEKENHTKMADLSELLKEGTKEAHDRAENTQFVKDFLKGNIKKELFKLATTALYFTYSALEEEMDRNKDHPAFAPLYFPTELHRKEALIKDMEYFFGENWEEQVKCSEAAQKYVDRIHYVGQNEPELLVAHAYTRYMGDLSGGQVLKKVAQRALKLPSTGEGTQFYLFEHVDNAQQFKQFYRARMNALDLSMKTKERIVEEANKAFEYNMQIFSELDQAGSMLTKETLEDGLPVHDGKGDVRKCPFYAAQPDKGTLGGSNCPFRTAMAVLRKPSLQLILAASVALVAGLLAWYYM
The experiment can be described thus: Inhibition of Sprague-Dawley rat brain HO2. The procedure, abridged: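 HO-2 source: Sprague-Dawley rat brain microsomes prepared by differential centrifugation. Compound (HCl salt) at 0.1–100 µM final was preincubated 10 min at 37 °C with 50 µM methemalbumin and 1 mg/mL protein in 100 mM phosphate pH 7.4. NADPH (1 mM final) was added and the mix incubated 15 min at 37 °C, then frozen on dry ice. CO was measured by GC, minus no-NADPH blanks. IC50 from sigmoidal fits, 2–3 replicate curves.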

Experiment [2] in a line: Inhibition of rat liver CYP3A1/3A2. Type of experiment: ADME, tissue-based. A digest of the protocol:
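CYP3A1/3A2 in rat liver microsomes, measured as erythromycin N-demethylase activity by spectrophotometric formaldehyde determination. Remaining activity was taken as % of control across inhibitor concentrations. IC50 came from a sigmoidal nonlinear regression, with two or three replicate curves.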

The target in the next experiment is Cytochrome P450 2E1 (Rattus norvegicus, UniProt P05182). The experiment can be described thus: Inhibition of rat liver CYP2E1. The format is ADME, tissue-based. A digest of the protocol: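 Rat liver microsomal CYP2E1 activity was read as p-nitrophenol hydroxylation, by spectrophotometric measurement of 4-nitrocatechol. Activity at several inhibitor concentrations (HCl salts) was expressed as percent of control. IC50 came from a nonlinear sigmoidal dose-response fit of each of two or three replicate curves.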
Sequence of Cytochrome P450 2E1 (P05182 whole entry): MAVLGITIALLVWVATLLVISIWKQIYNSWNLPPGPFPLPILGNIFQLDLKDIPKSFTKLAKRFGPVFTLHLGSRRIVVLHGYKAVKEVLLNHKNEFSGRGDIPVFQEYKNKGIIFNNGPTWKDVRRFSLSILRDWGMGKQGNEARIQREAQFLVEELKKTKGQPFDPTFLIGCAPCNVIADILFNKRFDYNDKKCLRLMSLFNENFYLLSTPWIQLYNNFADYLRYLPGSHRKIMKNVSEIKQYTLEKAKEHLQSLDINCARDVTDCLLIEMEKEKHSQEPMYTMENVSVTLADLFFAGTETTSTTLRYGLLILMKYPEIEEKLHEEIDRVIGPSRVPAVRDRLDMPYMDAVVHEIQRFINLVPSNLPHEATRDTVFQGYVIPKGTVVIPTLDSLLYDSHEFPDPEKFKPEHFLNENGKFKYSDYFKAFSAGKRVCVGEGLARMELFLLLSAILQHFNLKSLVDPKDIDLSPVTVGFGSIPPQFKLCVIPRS

The target in the next experiment is Nitric oxide synthase 1 (Rattus norvegicus, UniProt P29476). The experiment can be described thus: Inhibition of rat brain nNOS. A digest of the protocol:
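nNOS in rat brain cytosolic fraction, read as conversion of 14C-L-arginine to 14C-L-citrulline. Activity at several inhibitor concentrations was expressed as % of the uninhibited control. IC50 came from a nonlinear sigmoidal dose–response fit, with two or three replicate curves per compound.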

The target of the next experiment is T2, Heme oxygenase 1 (Homo sapiens, UniProt P09601).
T2 sequence (P09601 whole entry): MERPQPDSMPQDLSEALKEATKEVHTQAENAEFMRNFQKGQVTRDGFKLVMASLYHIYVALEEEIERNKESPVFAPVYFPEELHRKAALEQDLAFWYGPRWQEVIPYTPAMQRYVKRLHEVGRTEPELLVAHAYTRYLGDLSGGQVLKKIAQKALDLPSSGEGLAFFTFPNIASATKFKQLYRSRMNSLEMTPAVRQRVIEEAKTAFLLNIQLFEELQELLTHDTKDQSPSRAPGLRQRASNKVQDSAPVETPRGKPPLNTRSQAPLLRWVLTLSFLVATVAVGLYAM
The experiment can be described thus: Inhibition of human spleen HO1. The procedure, abridged:
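HO-1 in human spleen microsomes. Heme was given as 50 µM methemalbumin in 100 mM phosphate buffer (pH 7.4) with 1 mg/mL protein. Inhibitor (0.1–100 µM final) was preincubated 10 min at 37 °C, then 1 mM NADPH was added for 15 min at 37 °C. Blanks lacking NADPH were subtracted. Reactions were stopped on dry ice and CO was measured by GC. IC50 came from sigmoidal fits of % control, from 2–3 replicate curves.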

Experiment [3] deals with T1, Heme oxygenase 2. The experiment can be described thus: Inhibition of rat liver HO2. The procedure, abridged: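 HO-2 source: rat liver microsomes. Heme was presented as methemalbumin (50 µM) with 1 mg/mL protein in 100 mM phosphate pH 7.4. Compound (HCl salt) was preincubated 10 min at 37 °C, then NADPH (1 mM final) was added for 15 min at 37 °C. CO was measured by GC, minus no-NADPH blanks. IC50 from sigmoidal fits of replicate curves.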

Experiment [4] has as its target Soluble guanylate cyclase (Rattus norvegicus). The experiment can be described thus: Inhibition of rat lung sGC.

Sequence of Nitric oxide synthase 1 (P29476 whole entry): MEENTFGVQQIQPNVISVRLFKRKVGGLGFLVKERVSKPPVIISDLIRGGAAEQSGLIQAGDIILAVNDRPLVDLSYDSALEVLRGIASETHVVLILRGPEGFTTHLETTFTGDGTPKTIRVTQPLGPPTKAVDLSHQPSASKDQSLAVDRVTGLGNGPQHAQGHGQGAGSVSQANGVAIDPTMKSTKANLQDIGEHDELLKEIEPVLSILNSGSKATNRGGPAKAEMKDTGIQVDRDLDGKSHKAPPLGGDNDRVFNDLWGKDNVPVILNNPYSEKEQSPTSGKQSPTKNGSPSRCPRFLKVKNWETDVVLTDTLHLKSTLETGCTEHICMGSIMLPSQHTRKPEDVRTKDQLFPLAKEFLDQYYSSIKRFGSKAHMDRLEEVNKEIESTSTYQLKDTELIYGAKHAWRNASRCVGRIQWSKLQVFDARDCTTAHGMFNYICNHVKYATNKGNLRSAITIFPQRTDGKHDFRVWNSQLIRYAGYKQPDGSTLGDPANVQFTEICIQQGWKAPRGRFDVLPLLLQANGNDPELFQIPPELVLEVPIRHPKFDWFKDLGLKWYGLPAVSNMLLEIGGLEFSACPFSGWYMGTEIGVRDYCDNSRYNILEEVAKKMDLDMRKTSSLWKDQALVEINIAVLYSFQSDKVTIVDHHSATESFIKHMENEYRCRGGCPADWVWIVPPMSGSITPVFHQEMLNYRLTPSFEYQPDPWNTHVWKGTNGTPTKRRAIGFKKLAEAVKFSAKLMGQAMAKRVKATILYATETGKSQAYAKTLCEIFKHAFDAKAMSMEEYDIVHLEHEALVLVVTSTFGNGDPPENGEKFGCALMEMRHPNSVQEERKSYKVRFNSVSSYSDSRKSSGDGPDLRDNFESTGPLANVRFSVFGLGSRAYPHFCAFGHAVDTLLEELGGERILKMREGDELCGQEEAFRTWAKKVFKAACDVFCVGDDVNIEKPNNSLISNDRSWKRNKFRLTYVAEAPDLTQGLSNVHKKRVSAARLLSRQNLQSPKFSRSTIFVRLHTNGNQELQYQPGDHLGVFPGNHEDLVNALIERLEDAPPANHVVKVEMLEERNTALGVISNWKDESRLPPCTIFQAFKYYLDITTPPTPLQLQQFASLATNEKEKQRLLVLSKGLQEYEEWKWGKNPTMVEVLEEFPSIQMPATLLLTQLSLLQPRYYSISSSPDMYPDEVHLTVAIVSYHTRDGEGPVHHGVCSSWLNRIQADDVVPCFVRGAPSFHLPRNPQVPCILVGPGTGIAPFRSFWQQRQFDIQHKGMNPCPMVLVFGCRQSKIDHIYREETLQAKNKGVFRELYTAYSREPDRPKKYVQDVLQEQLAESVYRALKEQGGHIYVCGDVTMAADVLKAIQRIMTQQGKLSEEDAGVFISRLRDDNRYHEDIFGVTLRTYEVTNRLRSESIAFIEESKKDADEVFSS

Regarding `C[C@@H]1CO[C@](CCc2ccc(Cl)cc2)(Cn2ccnc2)O1`, the pIC50 is under 4.00 on Heme oxygenase 2 [1], 5.15 in experiment [2], 4.52 against Cytochrome P450 2E1 and under 3.30 on Nitric oxide synthase 1.
Regarding `C[C@@H]1CO[C@@](CCc2ccc(Cl)cc2)(Cn2ccnc2)O1`, the negative-log IC50 (pIC50) in experiment [2] is 5.49; against Cytochrome P450 2E1, 5.44; at Heme oxygenase 1 it was 5.82; against Heme oxygenase 2 [3], 3.27; on Nitric oxide synthase 1, 3.44.
Regarding `Clc1ccc(CCC2(Cn3ccnc3)SCCS2)cc1`, the results for the pIC50 (in experiment [2]; at Nitric oxide synthase 1) were 5.23 and 4.47, respectively.
Consider `C[C@H]1CO[C@](CCc2ccc(Cl)cc2)(Cn2ccnc2)O1`, for which the pIC50 is under 4.00 against Heme oxygenase 2 [1], 5.00 in experiment [2], 4.70 at Cytochrome P450 2E1 and under 3.30 against Nitric oxide synthase 1.
`C[C@H]1CO[C@@](CCc2ccc(Cl)cc2)(Cn2ccnc2)O1`: the values for the pIC50 (in experiment [2]; against Cytochrome P450 2E1; at Nitric oxide synthase 1) were 5.10, 5.22 and 3.11, respectively.
For `Clc1ccc(CCC2(Cn3ccnc3)OCCO2)cc1`, the pIC50 at Heme oxygenase 2 [1] is under 4.00; against Cytochrome P450 2E1, 5.30; against Nitric oxide synthase 1 it was 3.74; in experiment [4], under 3.00.
